OX1R antag-1 – blocks the human orexin 1 receptor; CHO/OX1R cells, Fluo-8 calcium fluorescence, orexin A; inhibition, % at 5 µM; 0.43% of 330,000 active; AID 434989;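 active means inhibition above its plate's threshold, mean inhibition of all tested compounds on the plate plus 3 SD, cut at about 37% in these data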
CHO parental Ca – counter-screen: ATP calcium response change in parental CHO cells; parental CHO-K1, ATP-induced calcium, Fluo-8 fluorescence; inhibition, % at 5.6 µM; 0.63% of 330,000 active;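 active means inhibition above that plate's mean sample inhibition plus 3 SD, cut at about 26% in these data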
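Material: Parental CHO cells | Reagent: ATP | Compound dosing: Single nominal dose of 5.6 µM per compound | Detection: Intracellular calcium via Fluo-8 no-wash fluorescent dye | Read-out: % inhibition of ATP-induced calcium mobilization | Benchmarks: Low control ATP plus DMSO, high control DMSO only | Replicates: Singlicate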
OX1R antag-2 – blocks the human orexin 1 receptor; O43613; OX1R-expressing cells, FRET antagonist read-out; inhibition, % at 6.6 µM; 1.8% of 330,000 active; AID 485270; in the data active means inhibition mostly above about 38%, no sharp cut-off; inactive means mostly below about 40%
TRPML3 agonist – agonists of human TRPML3 channel; Q8TDD5; HEK293 TRPML3-YFP, Fluo-8 calcium fluorescence; 100% = the carbachol control signal; activation, % at 3 µM; 0.29% of 220,000 active; AID 1448;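 active means activation above its plate's cutoff, the mean activation of the plate's test wells plus 3 SD, cut at about 12% in these data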
Target sequence (Q8TDD5 whole entry, looked up): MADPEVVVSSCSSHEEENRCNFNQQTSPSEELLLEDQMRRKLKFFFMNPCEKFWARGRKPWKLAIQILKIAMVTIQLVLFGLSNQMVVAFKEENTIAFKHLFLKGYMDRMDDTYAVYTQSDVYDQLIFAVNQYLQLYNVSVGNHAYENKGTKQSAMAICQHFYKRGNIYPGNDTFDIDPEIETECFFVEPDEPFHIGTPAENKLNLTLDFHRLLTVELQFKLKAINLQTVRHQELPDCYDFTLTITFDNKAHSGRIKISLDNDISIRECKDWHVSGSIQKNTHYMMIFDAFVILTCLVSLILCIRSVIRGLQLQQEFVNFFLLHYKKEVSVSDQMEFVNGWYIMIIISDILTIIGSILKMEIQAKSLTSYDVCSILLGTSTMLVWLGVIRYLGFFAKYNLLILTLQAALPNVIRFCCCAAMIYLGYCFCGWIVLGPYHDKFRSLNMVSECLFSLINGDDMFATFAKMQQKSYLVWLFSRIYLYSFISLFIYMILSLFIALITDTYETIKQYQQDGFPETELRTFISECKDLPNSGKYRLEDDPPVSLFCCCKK
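Material: TRPML3-YFP stable HEK293 cells | Dosing: One concentration, 3 µM nominal, 0.3% DMSO | Timing: 125 s total fluorescence read per well | Technique: Fluo-8 calcium dye fluorescence, ex 470-495, em 515-575 nm | Measure: Percent activation from peak-to-basal fluorescence ratio, scaled between DMSO and carbachol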
TRPN1 ag – agonists of zebrafish TRPN1 channel. HEK293 zebrafish TRPN1-YFP, Fluo-8 calcium fluorescence; 100% = response to 87 µM carbachol. activation, % at 3 µM. 0.18% of 220,000 active;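 active means activation above its plate's cutoff, the mean activation of test wells on that plate plus 3 SD, cut at about 19% in these data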
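Material: zebrafish TRPN1-YFP in HEK293 cells; Doses: single test compound dose, 3 µM nominal, 0.3% DMSO; Timing: dye loading 1 h at 37 °C, then 30 min room temperature; Technique: intracellular calcium fluorescence with Fluo-8; Benchmarks: high carbachol 87 µM, low DMSO alone.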
Of the large screens only hits and unclear results are named; the others gave an inactive call. The list is not random: actives were taken first. Their share in the collection is about 2.5%.

CCc1nnc(N/N=C/c2c(F)cccc2Cl)n1N	OX1R antag-2 71 (no result: TRPML3 agonist, TRPN1 ag)
O=C(N/N=C/c1cc(Br)cc(Cl)c1O)c1ccc2c(c1)OCO2	none (no result: TRPML3 agonist, TRPN1 ag)
CCCCN1CC[C@H]2C=CC[C@@H](C(=O)Nc3ccc(Cl)c(C(F)(F)F)c3)[C@H]2C1=O	none (no result: TRPML3 agonist, TRPN1 ag)
C#CCOCCOCCOCCNc1nc(N2CCN(C(=O)CCCCCCCCCCNC(=O)[C@H]([C@@H](C)CC)n3cc(CCCCCN)nn3)CC2)nc(N2CCN(C(=O)CCCCCCCCCCNC(=O)[C@H](CO)n3cc(CCCCCN)nn3)CC2)n1	CHO parental Ca 68 (no result: TRPML3 agonist, TRPN1 ag)
Cc1cccc(NC(=O)c2cccc(S(=O)(=O)NCc3ccccc3)c2)n1	none (no result: TRPML3 agonist, TRPN1 ag)
CC(C)(C)NC(=S)N/N=C\c1ccc(-c2ccc([N+](=O)[O-])cc2)o1	none
CCOc1cccc2cc(-c3nnc(NCc4ccco4)s3)c(=O)oc12	OX1R antag-2 46
c1ccc2c(c1)OCC(CNc1ncnc3sccc13)O2 (stereo not given)	CHO parental Ca 68
O=C(O)c1cnn2c(C(F)(F)F)cc(-c3ccco3)nc12	OX1R antag-2 49
CSc1nnc(N2C(=O)C(O)=C(C(=O)c3ccco3)C2c2cccc(Cl)c2)s1 (stereo not given)	OX1R antag-1 49, CHO parental Ca 33 (no result: TRPML3 agonist, TRPN1 ag)
O=C(CSc1ccccc1)NNC(=O)c1ccccc1O	none (no result: TRPML3 agonist, TRPN1 ag)
Cn1cc([N+](=O)[O-])cc1-c1nc2ccccc2n1C	none (no result: TRPML3 agonist, TRPN1 ag)
COc1cc2cc(CCOC(=O)c3ccc(C#N)cc3)oc(=O)c2cc1OC	none (no result: TRPML3 agonist, TRPN1 ag)
O=C(c1ccc([N+](=O)[O-])cc1[N+](=O)[O-])N1CCN(C(=O)C2CCCO2)CC1 (stereo not given)	OX1R antag-2 33.5 (no result: TRPML3 agonist, TRPN1 ag)
Nc1ncccc1C(=O)OCC(=O)N1CCN(S(=O)(=O)c2ccc(Cl)cc2)CC1	none (no result: TRPML3 agonist, TRPN1 ag)
Nc1cc(S(=O)(=O)Nc2ccccc2Cl)ccc1N1CCOCC1	none
CC(c1ccco1)N(C(=O)c1ccccc1NS(=O)(=O)c1cc([N+](=O)[O-])ccc1Cl)c1ccccn1 (stereo not given)	OX1R antag-2 72
c1cncc(-c2nc(NCc3ccc4c(c3)OCO4)c3ccccc3n2)c1	none
CC1CC(C)CN(C(=O)c2ccc3c(c2)N(Cc2ccccc2)CCS3)C1 (stereo not given)	CHO parental Ca 47
COc1cccc2cc(C(=O)OC3CCN(C)CC3)c(=O)oc12	none
COc1ccc(CCNC(=O)c2oc3ccccc3c2C)cc1	none (no result: TRPML3 agonist, TRPN1 ag)
COc1ccccc1N1CC(C(=O)Nc2nnc(SC)s2)CC1=O (stereo not given)	none (no result: TRPML3 agonist, TRPN1 ag)
CCOc1ccccc1NC(=O)c1ccc2[nH]c(C)c(C)c2c1	OX1R antag-2 73 (no result: TRPML3 agonist, TRPN1 ag)
COc1ccc2c3c(cccc13)C(=O)N(O)C2=O	none
Cc1cccc(C)c1NC(=O)CN(C)C(=O)CC1CC2CCC1C2 (stereo not given)	none (no result: TRPML3 agonist, TRPN1 ag)
CC1(C)CC(NC(=O)c2ccccc2F)CC(C)(C)N1	none (no result: TRPML3 agonist, TRPN1 ag)
O=C(CCn1nc(-c2ccccc2)c2ccccc2c1=O)N1CCN(c2ccccc2)CC1	OX1R antag-2 62
O=C(NCc1ccccc1)C1CCCN(S(=O)(=O)c2cccc3nsnc23)C1 (stereo not given)	none (no result: TRPML3 agonist, TRPN1 ag)
COc1ccc(CCNC(=O)COC(=O)/C=C/c2ccc3c(c2)OCO3)cc1	CHO parental Ca 32.5 (no result: TRPML3 agonist, TRPN1 ag)
COc1cccc(-c2cc(C(F)(F)F)n3ncc(C(=O)O)c3n2)c1	OX1R antag-2 51
O=C(O)c1ccc(N(Cc2ccccc2)S(=O)(=O)c2ccccc2)cc1	none (no result: TRPML3 agonist, TRPN1 ag)
O=C(N/C(=C/c1ccc([N+](=O)[O-])cc1)C(=O)N1CCOCC1)c1ccco1	OX1R antag-2 74 (no result: TRPML3 agonist, TRPN1 ag)
O=[N+]([O-])c1cccc(-c2nc(-c3ccccc3)no2)c1	none
COc1ccc(-c2nc3c(c(SCC(=O)N4CCOCC4)n2)Cc2c(CO)cnc(C)c2O3)cc1	none (no result: TRPML3 agonist, TRPN1 ag)
CC(=O)N[C@@H](Cc1c[nH]c2ccccc12)C(=O)OCC(=O)Nc1ccc(Cl)c(S(=O)(=O)N(C)C)c1	OX1R antag-2 54
COCCn1c(SCC(=O)N2CCc3ccccc3C2)nc2ccccc2c1=O	OX1R antag-2 72
COCCNC(=O)C(c1ccc(O)cc1)N(Cc1ccco1)C(=O)CCC(=O)Nc1ccccn1 (stereo not given)	none (no result: TRPML3 agonist, TRPN1 ag)
COc1ccc(C(=O)NNC(=O)c2cccc(F)c2)cc1	none
O=C(c1cccc(S(=O)(=O)N2CCN(c3ccccc3)CC2)c1)N1CCCC(C(F)(F)F)C1 (stereo not given)	CHO parental Ca 34 (no result: TRPML3 agonist, TRPN1 ag)
CC(C)Sc1ccc([N+](=O)[O-])cc1C(=O)Nc1ccncc1	none
CCCCOc1ccc(C(=O)N2CCN(CC(=O)Nc3ccc(C)cc3)CC2)cc1OC	none (no result: TRPML3 agonist, TRPN1 ag)

Screening results: PubChem BioAssay, The Scripps Research Institute Molecular Screening Center
